Bioassay records deposited in PubChem by The Scripps Research Institute Molecular Screening Center.
V1aR counter = activates human V1a receptor in oxytocin agonist counter-screen | P37288 | CHO-V1R cells, Fluo-8 calcium fluorescence, agonist mode; 0% DMSO, 100% 3 nM vasopressin | activation, % at 3 µM | hit rate 0.25% among 320,000;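 active means activation above the mean activation of all tested compounds plus 3 SD, per screening run, cut at about 20% in these data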;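 further: signal is peak over basal fluorescence ratio across a 100 second FLIPR read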
TAAR1 ag = human TAAR1 agonism; Q96RJ0; CHO RD-HGA16 TAAR1, Fluo-8 calcium fluorescence; vehicle wells 0%, saturating PEA agonist 100%; activation, % at 3 µM; hit rate 0.99% among 360,000;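 active means activation above the mean activation of all test compounds in the run plus 3 SD, cut at about 38% in these data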
Target sequence (Q96RJ0 whole entry, looked up): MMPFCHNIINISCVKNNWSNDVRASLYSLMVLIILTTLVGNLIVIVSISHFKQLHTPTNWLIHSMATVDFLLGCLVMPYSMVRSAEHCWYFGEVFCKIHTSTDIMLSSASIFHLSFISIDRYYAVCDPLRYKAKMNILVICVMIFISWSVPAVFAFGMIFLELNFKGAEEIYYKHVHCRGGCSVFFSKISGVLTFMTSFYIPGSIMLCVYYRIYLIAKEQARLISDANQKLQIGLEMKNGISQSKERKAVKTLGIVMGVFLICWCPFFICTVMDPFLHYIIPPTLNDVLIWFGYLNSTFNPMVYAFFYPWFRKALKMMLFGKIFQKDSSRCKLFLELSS
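test system = CHO RD-HGA16 cells carrying human TAAR1 plus Gα16 | schedule = 17-24 h seeding, 75 min 37 °C dye, 30 min RT | compound dosing = 3 µM single concentration | control set = DMSO and PEA EC100 | replicates = n 1 | signal = Fluo-8 fluorescence, 5 s baseline then 140 s kinetic read | measure = percent activation vs PEA EC100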
OXTR ag = agonists of human oxytocin receptor. CHO-OTR cells, Fluo-8 calcium fluorescence; normalized: DMSO 0%, oxytocin 100%. activation, % at 3 µM. hit rate 0.32% among 320,000. AID 2435;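 active means activation above the mean of all tested compounds plus 3 SD, cutoff set per screening run, cut at about 20% in these data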;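 further: peak over basal fluorescence ratio from a 100 s FLIPR kinetic read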
TAAR1 antagonist = human TAAR1 antagonism; Q96RJ0; CHO RD-HGA16 TAAR1, Fluo-8 calcium fluorescence, antagonist; inhibition, % at 3 µM; hit rate 1.5% among 360,000; AID 624466;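 active means inhibition above a per-plate cutoff, the mean inhibition of test compounds on that plate plus 3 SD, cut at about 49% in these data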;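 further: 0% = DMSO plus EC80 beta-PEA response and 100% = DMSO alone without agonist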
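test system = CHO RD-HGA16 cells bearing hTAAR1 | replication = singlicate | controls = DMSO-only wells and EC80 β-PEA-stimulated wells | reagent = EC80 β-phenethylamine stimulus | read-out basis = percent inhibition of PEA-evoked calcium signal, max/basal emission ratio | schedule = seeding 17-24 h prior, 75-min 37 °C, 30-min RT dye loading | signal = kinetic Fluo-8 calcium fluorescence measurement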
OXTR potentiator = human OXTR potentiation | hit rate 0.061% among 320,000 | P30559 | CHO-OTR cells, Fluo-8 calcium fluorescence, potentiator mode; 0% = oxytocin EC15, 100% = EC100 | activation, % at 3 µM;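 active means activation above that plate's cutoff, the mean activation of tested compounds plus 3 SD, cut at about 6.6% in these data, passing the limit was not always enough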;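 further: 100% uses oxytocin at 75 nM as the full agonist control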
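Assay system: CHO cell line stably expressing human OTR. Reagent: EC15 oxytocin agonist. Dosing: single dose, 3.0 µM nominal final compound concentration. Timing: compound 6 min at room temperature before oxytocin, 100 s read. Signal: kinetic Fluo-8 calcium fluorescence. Controls: oxytocin EC15 low and EC100 high.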
Starred values were filed as active, the others as inactive; · = no result shown. This is a sample that favours compounds with a hit; in the whole collection about 2.3% have one here.

SMILES	V1aR counter	TAAR1 ag	OXTR ag	TAAR1 antagonist	OXTR potentiator
COC(=O)c1cc2c(c3c4cc(C#N)ccc4n(S(=O)(=O)c4ccc(C)cc4)c13)C(=O)N(C)C2	·	-2	·	-15	·
O=C(Nc1nnc([C@H]2C[C@H](O)[C@@H](CO)O2)s1)C(c1ccccc1)c1ccccc1	·	1	·	-4	·
CC1=CC2=NC(=O)/C(=C/c3coc4ccc(Cl)cc4c3=O)C(=N)N2O1	34*	43*	55*	27	-19
Cc1ccc(CNc2nc(NCc3ccccc3)nc3ccsc23)c(C)c1	·	37	·	54*	·
COc1ccccc1CNc1nc(Nc2cccc(-c3cnco3)c2)c2sccc2n1	·	2	·	76*	·
CCOC(=O)CN1C(=O)S/C(=C/c2ccc(N3CCCCC3)o2)C1=O	4	29	10	29	-15
CNC(=O)c1ccsc1NC(=O)C1CCCN1S(=O)(=O)c1cccs1 (stereo not drawn)	1	13	1	-35	0
CC(C)(C)S(=O)N1C[C@H]2CC(=O)C=C2[C@@H]1CCO (stereo partly drawn)	·	3	·	-14	·
COC(=O)[C@]12C[C@H](CC(=O)N3CCSCC3)C(=O)N(Cc3ccccc3)C1=C[C@H](C1CCCC1)O[C@@H]2C	·	-2	·	-37	·
COCCN1C(=O)COc2ccccc2C1C(=O)NC1CCCCC1 (stereo not drawn)	·	2	·	-25	·
COc1ccc(C(=O)Nc2cccc(/C(C)=N\NC(=O)c3ccoc3C)c2)cc1OC	·	13	·	49*	·
O=c1oc(Nc2cccc(F)c2)nc2ccccc12	0	8	1	-13	-10
CN(C(=O)COc1ccccc1C(=O)NCCOc1ccccc1)c1ccccc1	6	16	2	75*	-12
COc1cccc(N2CCN(C(=O)CCc3nnc4ccc(N5CCCC5)nn34)CC2)c1	-1	2	-3	2	-8
C#CCOCCOCCOCCNc1nc(N2CCN(C(=O)CCCCCCCCCCNC(=O)[C@@H](CCC(=O)O)n3cc(CCCCCN)nn3)CC2)nc(N2CCN(C(=O)CCCCCCCCCCNC(=O)[C@H](CO)n3cc(CCCCCN)nn3)CC2)n1	9	·	2	·	-7
CC12CCC(=O)C=C1CCC1C2CCC2(C)C(c3csc(N)n3)CCC12 (stereo not drawn)	·	23	·	51*	·
Cc1ccccc1OCC(O)CN (stereo not drawn)	2	38*	0	-17	3
COc1cccc(CNS(=O)(=O)c2cc(Br)ccc2Br)c1OC	·	2	·	-3	·
COc1ccc(NC(=O)c2cc(-c3cc(Cl)ccc3OC)n[nH]2)c(OC)c1	·	2	·	54*	·
CS(=O)(=O)N1CCN(C(=O)Cc2ccccc2Cl)CC1	0	6	0	-2	-10
COC(=O)C1(F)C(=O)NC(=O)NC1OC (stereo not drawn)	·	1	·	-17	·
COc1cccc(OC)c1C(=O)NC(=S)Nc1cc(-c2nc3ccccc3[nH]2)ccc1Cl	0	11	0	50*	-2
NC(N)=N/N=C/c1cccc(Cl)c1Cl	5	42*	6	17	-10
Fc1ccc(-c2nc3ccccn3c2NCc2ccc3c(c2)OCO3)cc1	0	8	-2	17	-3
O=C(COC(=O)/C=C/c1ccco1)NCCc1ccccc1	0	39*	0	47	-5
SMILES	V1aR counter	TAAR1 ag	OXTR ag	TAAR1 antagonist	OXTR potentiator
CCOC(=O)Cc1ccc(Nc2nc(NC)nc3ccsc23)cc1	·	10	·	-1	·
COc1ccccc1N1CCN(C(=O)C2CCN(S(=O)(=O)c3ccc4c(c3)CC(C)N4C(=O)C3CC3)CC2)CC1 (stereo not drawn)	12	13	5	57*	-7
O=[N+]([O-])c1ccc(NC(=S)NCCc2ccc(Cl)cc2)cc1	8	8	15	57*	-31
O=C(CSc1nnnn1-c1cccc2c1CCCC2)N1CCCCC1	6	45*	6	8	-10
CC(C)(C)C1=CC(CC(N)=O)(C(C)(C)C)OC1=O (stereo not drawn)	·	2	·	-23	·
COCCN(C(=O)Cc1cccs1)C(C(=O)NCc1ccc(OC)cc1)c1ccc(OC)cc1 (stereo not drawn)	0	9	-1	-1	-7
Cc1c(C(=O)NCCC2=CCCCC2)oc2ccc(S(=O)(=O)N3CCC4(CC3)OCCO4)cc12	2	21	0	60*	-12
COc1cccc(CN(C)C(=O)c2cc(-c3ccc(F)cc3)nc3ccccc23)c1	2	·	-1	·	-4
Cc1nc([N+](=O)[O-])cn1CC(Cl)Cn1cc([N+](=O)[O-])nc1C	·	2	·	-16	·
COc1ccc(-n2nc(C(=O)NCC(=O)NCCc3ccc(OC)c(OC)c3)c3ccccc3c2=O)cc1	-1	20	-1	38	3
CC1(C(=O)NCc2cccc3ccccc23)CCN1C(=O)Cc1ccc(-c2ccccc2)cc1 (stereo not drawn)	·	4	·	49*	·
COc1cc2ccc(-c3ccc4ccccc4n3)cc2cc1OC	·	10	·	58*	·
O=C1c2cccc3c(N4CCCCC4)ccc(c23)C(=O)N1c1ccc(O)cc1	23*	59*	22*	41	-17
Cc1ccc(NS(=O)(=O)c2ccc(C3CCCCC3)cc2)cc1	17	14	8	59*	-12
CCCCN1C(=O)C(CC(=O)NCCc2ccccn2)CC(C(=O)N(C)C)=C1C (stereo not drawn)	·	22	·	-15	·
Cc1ccccc1N1CCN(C(=S)c2ccc(-c3cccc([N+](=O)[O-])c3)o2)CC1	1	10	-1	-18	-9
CCOC(=O)C1C(=O)CC(C)(O)C(C(=O)OCC)C1/C=C/c1ccccc1 (stereo not drawn)	·	9	·	56*	·
c1ccc(C[C@H]2CN=C(Nc3ccccc3)N2CC2CCCCC2)cc1	4	41*	3	1	-6
Cc1cnc(NC(=O)c2cccs2)s1	1	-2	0	-5	-9
Cc1ccccc1Cn1cc(NC(=O)c2noc3c2CC(C(C)(C)C)CC3)cn1 (stereo not drawn)	0	39*	1	63*	-6
O=C(NCCc1ccccc1)c1ccccc1Cl	0	2	-1	-23	-10
COc1ncnc2c1ncn2CCCN1CCN(Cc2ccc(C)cc2)CC1	·	5	·	-17	·
COc1cc(C(=O)NNC(=S)NC(=O)/C=C/c2ccccc2)cc(OC)c1OC	4	39*	1	23	-11
Cc1cccc(Cl)c1NC(=O)NCCCN1CCOCC1	·	0	·	-3	·
O=C(COc1ccccc1)Nc1cccc(-c2ccc(N3CCOCC3)nn2)c1	0	10	0	49*	1
